A short description of data set [1]: AUC in leukemic neutropenic patient with pulmonary aspergillosis at 300 mg twice daily, po on day 7. Format: ADME, organism-based. As to conditions: human, plasma. A digest of the protocol: (§1)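 Patients' citrated blood drawn just before and 2, 4, 6 and 12 h after a dose on days 2, 7 and 14 of therapy. Plasma was analysed by HPLC: acetonitrile precipitation, C18 column, UV detection at 255 nm. AUC over the 0–12 h dosing interval used the linear trapezoidal rule during rise and the log trapezoidal rule during decay. Cmax and trough were summarised descriptively.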

Data set [2] in a line: Cmax in leukemic neutropenic patient with pulmonary aspergillosis at 300 mg twice daily, po. In kind it is ADME, organism-based. Further details: dose 300 mg, route oral. As to conditions: human, in vivo. A digest of the protocol: as §1
Data set [3] can be described thus: Cmax in leukemic patient with pulmonary aspergillosis at 200 mg twice daily, po on day 14. Format: ADME, organism-based. Particulars: human, in vivo. Further details: dose 200 mg, route oral. A digest of the protocol: as §1
The subject of data set [4] is Homo sapiens. As to the kind of experiment: Trough concentration in leukemic patient with pulmonary aspergillosis at 200 mg twice daily, po on day 7. In kind it is ADME, organism-based. Particulars: in vivo. Summed up: as §1
The nature of data set [5]: Cmax in patient with invasive mycoses on day 1. In kind it is ADME, organism-based. As to conditions: human, in vivo.
The test system of data set [6] is Candida albicans. As to the kind of experiment: Growth inhibition of Candida albicans ATCC 95020 at 0.2 to 25 mg/L. Format: functional. A digest of the protocol:
(§2)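 Agar-well diffusion bioassay. Overnight YPD culture at 35°C was diluted to 1.5 x 10^7 CFU/ml inoculum. Agar contained yeast nitrogen base, glucose and phosphate buffer pH 5.5. Wells held 25 µl spiked plasma standards (8 points, 0.2–25 mg/liter). Plates stood 2 h at 4°C for diffusion, then 14 h at 35°C. Inhibition zones: four diameters by caliper.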

Data set [7] in a line: AUC in leukemic patient with pulmonary aspergillosis at 200 mg twice daily, po on day 7. In kind it is ADME, organism-based. As to conditions: human, plasma. Summed up: as §1
Data set [8] has as its system Homo sapiens. Description: Trough concentration in leukemic patient with pulmonary aspergillosis at 200 mg twice daily, po on day 14. Particulars: in vivo. In kind it is ADME, organism-based. A digest of the protocol:
as §1

Data set [9] in a line: AUC in leukemic neutropenic patient with pulmonary aspergillosis at 300 mg twice daily, po on day 1. Format: ADME, organism-based. As to conditions: human, plasma.
The species entered for data set [10] is Homo sapiens. Description: Trough level in patient with invasive mycoses on day 1. Particulars: in vivo. Format: ADME, organism-based.
For data set [11], the system named is Homo sapiens. Description: Trough level in leukemic neutropenic patient with pulmonary aspergillosis at 300 mg twice daily, po. In kind it is ADME, organism-based. As to conditions: in vivo. A digest of the protocol:
as §1

Data set [12] deals with Kluyveromyces marxianus. Description: Growth inhibition of Candida kefyr B11501 at 0.2 to 25 mg/L. In kind it is functional. A digest of the protocol:
as §2

Data set [13] in a line: AUC in leukemic patient with pulmonary aspergillosis at 200 mg twice daily, po on day 14. Format: ADME, organism-based. Particulars: human, plasma. A digest of the protocol:
as §1

Data set [14] deals with Candida albicans. As to the kind of experiment: Growth inhibition of Candida albicans mutant DSY2621 at 0.2 to 25 mg/L. In kind it is functional. A digest of the protocol: as §2
The nature of data set [15]: Cmax in leukemic patient with pulmonary aspergillosis at 200 mg twice daily, po on day 7. In kind it is ADME, organism-based. More on the design: dose 200 mg, route oral. As to conditions: human, in vivo. Summed up:
as §1

By AUC is commonly meant concentration integrated over time. Low readings indicate less exposure, high ones more exposure. A word on the Cmax: it is the peak of the concentration-time curve.

Structures are written as SMILES.

Turning to `C[C@@H](c1ncncc1F)[C@](O)(Cn1cncn1)c1ccc(F)cc1F` [VORICONAZOLE], the exposure (AUC) in [1] came out at 40500 ng·h/mL; in data set [7], 12900 ng·h/mL; in data set [9] it was 43000 ng·h/mL; in data set [13], 2900 ng·h/mL. Further, the Cmax in data set [2] came out at 4300 ng/mL; in data set [3] it was 300 ng/mL; in data set [5] it was 6000 ng/mL; in [15], 1900 ng/mL. Moreover, the Cmin turned out to be 500 ng/mL in data set [4], 200 ng/mL in data set [8], 3000 ng/mL in [10] and 2600 ng/mL in data set [11]. For the same compound, the Inhibition in data set [6] turned out to be 21 mm; in [12], 23 mm; in data set [14], 17 mm.

For the origin of these results see ChEMBL document CHEMBL1142163 (Antimicrob Agents Chemother, 2007).
